Our source for the Activity values is ChEMBL document CHEMBL4706601, “The endocannabinoid system dual-target ligand N-cycloheptyl-1,2-dihydro-5-bromo-1-(4-fluorobenzyl)-6-methyl-2-oxo-pyridine-3-carboxamide improves disease severity in a mouse model of multiple sclerosis” (Eur J Med Chem, 2020).

In assay [1] the target is Cannabinoid receptor 2 (Mus musculus) (UniProt P47936). The experiment in a line: Agonist activity at CB2R in LPS induced mouse BV2 cells assessed as IL-6 secretion at 10 uM preincubated for 30 mins followed by LPS stimulation for 4 hrs by ELISA (reference value: 764.7 +/-22.9%). It counts as cell-based. The note with it: BV-2, filed as agonist, time 270.0 min. The essentials:
(§1)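 BV-2 murine microglia grown in high-glucose DMEM with 10% FBS. Treatments in FBS-free medium: test agonist 10 μM for 30 min, then LPS 5 μg/ml for 4 h; SR144528 10 μM given 15 min before agonist. DMSO ≤0.1% final. Medium spun 10 min at 1000×g; IL-1β, IL-6, IL-10 quantified by ELISA; three independent experiments in duplicate.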
For orientation: An ELISA detects its analyte on a solid surface through an enzyme-linked reagent.

Assay [2] concerns Mus musculus. Kind of assay: In vivo agonist activity at CB1R in C57BL/6J mouse assessed as functional CB1R level in brain at 10 mg/kg, ip after 20 days by [35S]GTPgammaS assay. It counts as organism-based. The following applies: time 20.0 day. The essentials: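 After 20 days of EAE treatment, half-brain membranes (20 µg) pre-incubated 30 min at 37 °C with adenosine deaminase 0.5 units/mL, 30 μM GDP, 0.2 nM [35S]GTPγS at pH 7.4. Stimulated by CP55,940 1 μM, SR141716A 1 μM, both, or vehicle for 1 h at 30 °C; nonspecific with 10 μM GTPγS; expressed as % of vehicle control.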

Assay [3] concerns Mus musculus. The experiment in a line: Antiinflammatory activity in MOG (35 to 55 residues)/pertussis toxin-induced experimental autoimmune encephalomyelitis C57BL/6J mouse model assessed as improvement in disease severity at 10 mg/kg, ip dosed once daily for 20 days starting from day 10 to 16 post immunization and measured at day 5 to 9 post treatment. The note with it: time 5-9 day. It counts as functional, organism-based. In short, it runs like this:
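Active EAE in mice: 200 µg MOG35-55 in CFA (4 mg/ml M. tuberculosis) s.c. at hips and tail root, plus pertussis toxin 300 ng i.p. after immunization and 48 h later. Daily i.p. dosing (DMSO vehicle) for 20 days from each mouse's onset (day 10–16); onset = day 1. Daily clinical score; multiple t-tests with Holm-Sidak.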

The target of assay [4] is Cannabinoid receptor 1 (Rattus norvegicus) (UniProt P20272). Kind of assay: Agonist activity at CB1R in Sprague-Dawley rat hippocampal synaptosomes assessed as inhibition of 4-AP evoked glutamate release at 10 uM preincubated for 8 mins followed by 4-AP addition by HPLC analysis. The following applies: Hippocampus, filed as agonist. It is filed as subcellular. In short, it runs like this: (§2)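 Rat (male Sprague Dawley, 200-250 g) hippocampal synaptosomes from Percoll gradient, superfused at 37 °C (0.5 ml/min); 4-AP 600 μM for 2 min. Compounds and antagonists (SR141716A, SR144528, 1 μM) added 8 min before 4-AP and kept during it; basal effects tested by 2-min exposure alone. Endogenous glutamate by HPLC as pmol/mg protein; overflow = stimulated minus basal in control chambers; n = 3–9, triplicate.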

Assay [5] deals with Cannabinoid receptor 2 (Mus musculus) (UniProt P47936). Kind of assay: Agonist activity at CB2R in LPS induced mouse BV2 cells assessed as IL-1beta secretion at 10 uM preincubated for 30 mins followed by LPS stimulation for 4 hrs by ELISA (reference value: 734.3 +/-35.1%). It is filed as cell-based. The note with it: BV-2, filed as agonist, time 270.0 min. The essentials: as §1

The target in assay [6] is Cannabinoid receptor 1 (Rattus norvegicus) (UniProt P20272). The experiment in a line: Agonist activity at CB1R in Sprague-Dawley rat hippocampal synaptosomes assessed as inhibition of 4-AP evoked glutamate release at 10 uM preincubated for 8 mins followed by 4-AP addition in presence of 1 uM CB2R antagonist, SR144528 by HPLC analysis. It is filed as subcellular. The note with it: Hippocampus, filed as agonist. In short, it runs like this:
as §2

Calls of active or inactive are those of the source. The rule behind the calls is not given here.

Cannabinoid receptor 1 (Rattus norvegicus), sequence (P20272 whole entry, the tested form may be a part): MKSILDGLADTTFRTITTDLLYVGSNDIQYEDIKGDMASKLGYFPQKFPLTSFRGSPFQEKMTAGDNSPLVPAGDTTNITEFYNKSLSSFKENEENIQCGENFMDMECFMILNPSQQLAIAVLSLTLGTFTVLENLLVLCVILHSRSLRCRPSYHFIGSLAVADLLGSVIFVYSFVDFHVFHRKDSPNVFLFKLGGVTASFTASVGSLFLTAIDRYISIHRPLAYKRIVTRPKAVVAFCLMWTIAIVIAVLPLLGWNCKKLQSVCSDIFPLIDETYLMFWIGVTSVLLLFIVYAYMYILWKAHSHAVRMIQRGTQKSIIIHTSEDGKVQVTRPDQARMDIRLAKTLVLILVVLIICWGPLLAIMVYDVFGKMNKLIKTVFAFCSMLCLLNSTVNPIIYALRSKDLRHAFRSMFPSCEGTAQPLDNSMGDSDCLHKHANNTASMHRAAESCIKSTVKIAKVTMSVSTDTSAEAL
Cannabinoid receptor 2 (Mus musculus), sequence (P47936 whole entry): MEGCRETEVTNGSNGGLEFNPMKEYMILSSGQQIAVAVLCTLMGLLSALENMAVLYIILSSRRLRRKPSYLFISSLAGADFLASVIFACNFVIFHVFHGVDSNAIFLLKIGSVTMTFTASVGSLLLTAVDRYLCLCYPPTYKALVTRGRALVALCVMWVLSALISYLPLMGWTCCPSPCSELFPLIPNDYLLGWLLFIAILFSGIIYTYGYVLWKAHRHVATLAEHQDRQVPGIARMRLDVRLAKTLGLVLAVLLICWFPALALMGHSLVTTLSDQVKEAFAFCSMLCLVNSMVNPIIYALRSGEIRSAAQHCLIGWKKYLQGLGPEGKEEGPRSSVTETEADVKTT

As to `Cc1c(Br)cc(C(=O)NC2CCCCCC2)c(=O)n1Cc1ccc(F)cc1`, the Activity in assay [1] amounted to 27.8%; in assay [5] it was 24.6%. In addition, the outcome with Mus musculus [2] and with Mus musculus [3] was inactive. The result in assay [4] and in assay [6] was Active.
